Experimental data of several laboratories.
Compare with care: the assays were run in different laboratories. pIC50: −log10 of the molar value.

COc1cc(/C=C/c2cc(/C=C/c3cccc4cnccc34)[nH]n2)ccc1O gave a pIC50 of 5.08 (CHO-K1; cell growth or viability, MTT; 72 h).
The pIC50 of CSc1ccc(-c2nc3ccc(C)cc3[nH]2)cc1 is reported as 4.41 (human Rhabdomyosarcoma cell; cell growth or viability, MTT; 48 h).
COCCCN1C(/C=C/c2cccnc2)=CC(=O)CC1c1cccnc1 (stereo not shown) has a pIC50 of less than 4.12 (CHO-K1; cell growth or viability, SRB; 72 h).
The pIC50 of O=C(O)Cc1ccccc1Nc1c(Cl)cccc1Cl is reported as 4.99 (RAW264.7; IL-6 release, inhibitor; LPS-stimulated).
The pIC50 of Fc1ccc(-c2nc3ccccc3n2Cc2ccccc2)cc1 is reported as 4.55 (human Rhabdomyosarcoma cell; cell growth or viability, MTT).
CC(C)C[C@H](NC(=O)[C@H](Cc1ccccc1)NC(=O)c1cnccn1)B(O)O gave a pIC50 of 7.96 (OV56; cell growth or viability, ATP luminescence).
C(=C\c1c[nH]c2ccccc12)/c1cc(/C=C/c2cccs2)[nH]n1 has a pIC50 of 4.79 (CHO-K1; cell growth or viability, SRB; 72 h).
The pIC50 of COc1cc(/C=C/C(=O)CC(=O)/C=C/c2ccc(O)c(OC)c2)ccc1O is reported as 4.47 (CHO-K1; cell growth or viability, SRB; 72 h).
O=C(/C=C(O)/C=C/c1ccccn1)/C=C/c1c[nH]c2ccccc12 has a pIC50 of 4.46 (CHO-K1; cell growth or viability, SRB; 72 h).
With Cc1ccc2nc(-c3cccc(O)c3)[nH]c2c1 the pIC50 was 4.71 (human Rhabdomyosarcoma cell; cell growth or viability, MTT; 48 h).
